In ChEMBL document CHEMBL4118021, “Studies of TAK1-centered polypharmacology with novel covalent TAK1 inhibitors” (Bioorg Med Chem, 2017):
Active and inactive are the calls of the source. The rule behind the calls is not given here.

Assays:
[1] = target: Amidophosphoribosyltransferase (Homo sapiens) (UniProt Q06203); experiment: Binding affinity to PPAT in human NCI-H23 cells at 1 uM by mass spectrometry based pull down assay; assay type: cell-based
[2] = target: T1, 80S Ribosome (Homo sapiens) (UniProt P08865+P42677+P62753+P15880+P23396+P61247+P62701+P22090+P46782+P62081+P62241+P46781+P46783+P62280+P25398+P62277+P62263+P62841+P62244+P62249+P08708+P62269+P39019+P60866+P63220+P62266+P62847+P62851+P62854+P62979+P62857+P62273+P62861+P39023+P36578+P46777+Q02878+P18124+P62424+P62917+P32969+P27635+P62906+P62913+P30050+P26373+P40429+P50914+P61313+P18621+Q07020+Q02543+P84098+P46778+P35268+P62829+P62750+P83731+P61254+P61353+P46776+P46779+P47914+P62888+P62899+P62910+P49207+P42766+P18077+Q9Y3U8+P83881+P61927+P61513+P63173+P62891+P62945+P05388+P05386); experiment: Binding affinity to RPL8 in human NCI-H23 cells at 1 uM by mass spectrometry based pull down assay; assay type: cell-based
[3] = target: Serine hydroxymethyltransferase, mitochondrial (Homo sapiens) (UniProt P34897); experiment: Binding affinity to SHMT2 in human NCI-H358 cells at 1 uM by mass spectrometry based pull down assay; assay type: cell-based
[4] = target: T1, 80S Ribosome (Homo sapiens); experiment: Binding affinity to RPS11 in human NCI-H358 cells at 1 uM by mass spectrometry based pull down assay; assay type: cell-based
[5] = target: Phosphoribosylformylglycinamidine synthase (Homo sapiens) (UniProt O15067); experiment: Binding affinity to PFAS in human NCI-H23 cells at 1 uM by mass spectrometry based pull down assay; assay type: cell-based
Phosphoribosylformylglycinamidine synthase (Homo sapiens), sequence (O15067 whole entry): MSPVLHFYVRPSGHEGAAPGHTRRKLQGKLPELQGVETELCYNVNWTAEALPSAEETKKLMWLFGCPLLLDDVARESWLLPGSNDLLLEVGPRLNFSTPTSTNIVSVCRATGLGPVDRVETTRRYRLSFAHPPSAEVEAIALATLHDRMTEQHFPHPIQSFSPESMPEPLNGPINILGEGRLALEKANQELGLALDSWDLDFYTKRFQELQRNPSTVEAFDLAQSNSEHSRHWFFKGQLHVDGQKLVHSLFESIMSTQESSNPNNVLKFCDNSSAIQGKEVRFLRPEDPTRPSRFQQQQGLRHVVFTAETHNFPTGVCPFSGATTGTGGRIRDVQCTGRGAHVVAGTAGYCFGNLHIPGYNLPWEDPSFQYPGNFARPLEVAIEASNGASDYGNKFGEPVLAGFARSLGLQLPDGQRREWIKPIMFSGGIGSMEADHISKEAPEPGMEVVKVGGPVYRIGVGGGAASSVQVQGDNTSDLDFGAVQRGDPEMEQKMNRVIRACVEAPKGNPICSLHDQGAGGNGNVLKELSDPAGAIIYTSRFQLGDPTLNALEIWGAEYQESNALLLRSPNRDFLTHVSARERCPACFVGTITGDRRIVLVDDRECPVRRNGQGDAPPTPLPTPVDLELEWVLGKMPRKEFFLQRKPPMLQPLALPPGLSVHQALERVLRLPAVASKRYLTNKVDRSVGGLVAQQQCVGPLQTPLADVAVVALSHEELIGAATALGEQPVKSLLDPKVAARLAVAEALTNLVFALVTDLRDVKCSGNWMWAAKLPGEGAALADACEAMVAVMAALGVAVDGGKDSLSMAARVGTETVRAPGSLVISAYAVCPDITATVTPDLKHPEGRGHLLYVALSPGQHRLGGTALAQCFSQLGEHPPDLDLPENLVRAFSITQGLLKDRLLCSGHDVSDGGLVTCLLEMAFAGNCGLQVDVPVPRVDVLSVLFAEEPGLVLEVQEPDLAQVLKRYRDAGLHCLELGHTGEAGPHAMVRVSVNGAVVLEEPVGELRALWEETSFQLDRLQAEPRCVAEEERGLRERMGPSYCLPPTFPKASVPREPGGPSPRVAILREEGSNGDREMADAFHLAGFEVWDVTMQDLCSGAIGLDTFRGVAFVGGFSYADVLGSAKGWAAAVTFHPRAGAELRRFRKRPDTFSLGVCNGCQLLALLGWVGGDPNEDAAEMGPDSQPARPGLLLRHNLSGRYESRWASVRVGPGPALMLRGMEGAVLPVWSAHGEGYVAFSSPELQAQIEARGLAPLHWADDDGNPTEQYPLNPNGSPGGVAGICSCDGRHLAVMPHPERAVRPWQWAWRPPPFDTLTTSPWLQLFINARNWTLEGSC

[6] = target: Kelch-like ECH-associated protein 1 (Homo sapiens) (UniProt Q14145); experiment: Binding affinity to KEAP1 in human NCI-H23 cells at 1 uM by mass spectrometry based pull down assay; assay type: cell-based
[7] = target: Glycogen synthase kinase-3 beta (Homo sapiens) (UniProt P49841); experiment: Binding affinity to GSK3B in human NCI-H358 cells at 1 uM by mass spectrometry based pull down assay; assay type: cell-based
[8] = target: Mitogen-activated protein kinase 6 (Homo sapiens) (UniProt Q16659); experiment: Binding affinity to MAPK6 in human NCI-H358 cells at 1 uM by mass spectrometry based pull down assay; assay type: cell-based
[9] = target: Acylamino-acid-releasing enzyme (Homo sapiens) (UniProt P13798); experiment: Binding affinity to APEH in human NCI-H358 cells at 1 uM by mass spectrometry based pull down assay; assay type: cell-based
[10] = target: E3 ubiquitin-protein ligase HUWE1 (Homo sapiens) (UniProt Q7Z6Z7); experiment: Binding affinity to HUWE1 in human NCI-H23 cells at 1 uM by mass spectrometry based pull down assay; assay type: cell-based
[11] = target: General vesicular transport factor p115 (Homo sapiens) (UniProt O60763); experiment: Binding affinity to USO1 in human NCI-H358 cells at 1 uM by mass spectrometry based pull down assay; assay type: cell-based
[12] = target: Serine/threonine-protein phosphatase PP1-alpha catalytic subunit (Homo sapiens) (UniProt P62136); experiment: Binding affinity to PPP1CA in human NCI-H23 cells at 1 uM by mass spectrometry based pull down assay; assay type: cell-based
NCI-H23 [13] = experiment: Binding affinity to PSMA1 in human NCI-H23 cells at 1 uM by mass spectrometry based pull down assay; assay type: cell-based
Tensin-3 (Homo sapiens) = Tensin-3 (Homo sapiens) (UniProt Q68CZ2); experiment: Binding affinity to TNS3 in human NCI-H358 cells at 1 uM by mass spectrometry based pull down assay; assay type: cell-based
[14] = target: Tight junction protein 1 (Homo sapiens) (UniProt Q07157); experiment: Binding affinity to TJP1 in human NCI-H358 cells at 1 uM by mass spectrometry based pull down assay; assay type: cell-based
Tight junction protein 1 (Homo sapiens), sequence (Q07157 whole entry): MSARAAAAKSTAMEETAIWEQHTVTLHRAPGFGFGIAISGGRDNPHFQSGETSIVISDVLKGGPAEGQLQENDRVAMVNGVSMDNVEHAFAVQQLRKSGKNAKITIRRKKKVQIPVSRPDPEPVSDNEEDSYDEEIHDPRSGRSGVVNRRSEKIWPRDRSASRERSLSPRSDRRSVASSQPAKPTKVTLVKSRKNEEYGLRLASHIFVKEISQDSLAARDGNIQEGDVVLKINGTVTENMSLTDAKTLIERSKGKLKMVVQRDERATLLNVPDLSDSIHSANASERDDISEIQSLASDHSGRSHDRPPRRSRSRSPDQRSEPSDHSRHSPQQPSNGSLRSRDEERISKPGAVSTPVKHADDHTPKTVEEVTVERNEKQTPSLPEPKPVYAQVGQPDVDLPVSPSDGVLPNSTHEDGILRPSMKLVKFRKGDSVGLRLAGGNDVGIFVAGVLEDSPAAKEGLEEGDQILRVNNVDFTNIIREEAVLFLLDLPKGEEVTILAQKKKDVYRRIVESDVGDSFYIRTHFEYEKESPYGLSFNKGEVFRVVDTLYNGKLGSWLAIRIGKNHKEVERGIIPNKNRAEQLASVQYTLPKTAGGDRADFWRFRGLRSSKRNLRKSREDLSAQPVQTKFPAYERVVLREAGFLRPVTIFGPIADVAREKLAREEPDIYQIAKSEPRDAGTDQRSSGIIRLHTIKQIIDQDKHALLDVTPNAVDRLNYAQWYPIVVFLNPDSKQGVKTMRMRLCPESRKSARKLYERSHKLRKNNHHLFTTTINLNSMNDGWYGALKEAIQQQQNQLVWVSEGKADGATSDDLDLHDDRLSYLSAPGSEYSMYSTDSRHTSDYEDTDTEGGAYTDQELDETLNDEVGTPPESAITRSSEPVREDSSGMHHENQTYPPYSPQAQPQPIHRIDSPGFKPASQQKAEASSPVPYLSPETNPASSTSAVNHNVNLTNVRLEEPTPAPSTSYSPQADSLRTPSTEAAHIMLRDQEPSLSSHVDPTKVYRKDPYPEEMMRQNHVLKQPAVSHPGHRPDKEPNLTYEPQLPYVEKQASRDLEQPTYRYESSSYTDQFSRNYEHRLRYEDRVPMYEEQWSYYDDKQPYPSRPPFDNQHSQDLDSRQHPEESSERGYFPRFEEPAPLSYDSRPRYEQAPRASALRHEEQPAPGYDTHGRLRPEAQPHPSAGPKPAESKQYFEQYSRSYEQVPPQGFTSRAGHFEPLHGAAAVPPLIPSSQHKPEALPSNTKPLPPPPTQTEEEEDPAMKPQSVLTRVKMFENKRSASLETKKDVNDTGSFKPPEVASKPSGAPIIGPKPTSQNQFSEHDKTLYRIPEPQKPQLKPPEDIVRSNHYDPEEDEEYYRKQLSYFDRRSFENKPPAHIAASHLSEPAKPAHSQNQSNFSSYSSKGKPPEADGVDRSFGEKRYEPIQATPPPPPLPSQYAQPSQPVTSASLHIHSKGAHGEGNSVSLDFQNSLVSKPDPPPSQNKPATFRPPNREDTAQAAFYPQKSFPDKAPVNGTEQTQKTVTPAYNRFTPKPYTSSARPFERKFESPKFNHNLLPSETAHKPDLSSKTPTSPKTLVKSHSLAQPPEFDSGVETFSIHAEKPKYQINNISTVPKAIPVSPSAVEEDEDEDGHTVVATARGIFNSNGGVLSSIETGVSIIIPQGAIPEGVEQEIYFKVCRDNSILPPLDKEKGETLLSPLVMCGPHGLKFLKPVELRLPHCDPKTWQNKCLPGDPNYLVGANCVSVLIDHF

[15] = target: ADP-ribosylation factor-like protein 8B (Homo sapiens) (UniProt Q9NVJ2); experiment: Binding affinity to ARL8B in human NCI-H23 cells at 1 uM by mass spectrometry based pull down assay; assay type: cell-based
[16] = target: Peroxiredoxin-6 (Homo sapiens) (UniProt P30041); experiment: Binding affinity to PRDX6 in human NCI-H358 cells at 1 uM by mass spectrometry based pull down assay; assay type: cell-based
[17] = target: F-actin-capping protein subunit beta (Homo sapiens) (UniProt P47756); experiment: Binding affinity to CAPZB in human NCI-H358 cells at 1 uM by mass spectrometry based pull down assay; assay type: cell-based
[18] = target: Trafficking protein particle complex subunit 5 (Homo sapiens) (UniProt Q8IUR0); experiment: Binding affinity to TRAPPC5 in human NCI-H358 cells at 1 uM by mass spectrometry based pull down assay; assay type: cell-based
Trafficking protein particle complex subunit 5 (Homo sapiens), sequence (Q8IUR0 whole entry, one chain of several): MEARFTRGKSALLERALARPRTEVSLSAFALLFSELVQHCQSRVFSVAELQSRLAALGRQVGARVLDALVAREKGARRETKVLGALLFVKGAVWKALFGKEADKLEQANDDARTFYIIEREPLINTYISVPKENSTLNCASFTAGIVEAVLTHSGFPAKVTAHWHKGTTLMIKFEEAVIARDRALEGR

NCI-H23 [19] = experiment: Binding affinity to NDUFS7 in human NCI-H23 cells at 1 uM by mass spectrometry based pull down assay; assay type: cell-based
[20] = target: Glutamate--cysteine ligase catalytic subunit (Homo sapiens) (UniProt P48506); experiment: Binding affinity to GCLC in human NCI-H358 cells at 1 uM by mass spectrometry based pull down assay; assay type: cell-based
Glutamate--cysteine ligase catalytic subunit (Homo sapiens), sequence (P48506 whole entry, the tested form may be a part): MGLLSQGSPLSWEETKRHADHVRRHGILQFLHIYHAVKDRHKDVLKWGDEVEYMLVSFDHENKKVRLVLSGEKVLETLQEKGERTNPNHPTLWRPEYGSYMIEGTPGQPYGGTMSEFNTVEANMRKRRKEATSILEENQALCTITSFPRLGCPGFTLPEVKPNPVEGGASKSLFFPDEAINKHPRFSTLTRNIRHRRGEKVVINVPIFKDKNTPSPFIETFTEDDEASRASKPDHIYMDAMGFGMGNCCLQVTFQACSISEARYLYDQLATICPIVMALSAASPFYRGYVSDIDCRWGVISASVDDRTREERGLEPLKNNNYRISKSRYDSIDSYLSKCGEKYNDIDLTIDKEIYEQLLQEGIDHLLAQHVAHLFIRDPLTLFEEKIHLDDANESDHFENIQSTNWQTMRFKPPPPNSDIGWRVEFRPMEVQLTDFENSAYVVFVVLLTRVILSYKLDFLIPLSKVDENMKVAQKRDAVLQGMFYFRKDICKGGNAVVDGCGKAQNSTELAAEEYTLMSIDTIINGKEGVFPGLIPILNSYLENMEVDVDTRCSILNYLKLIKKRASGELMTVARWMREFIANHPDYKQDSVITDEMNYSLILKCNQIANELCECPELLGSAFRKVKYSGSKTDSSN

[21] = target: Platelet-derived growth factor receptor beta (Homo sapiens) (UniProt P09619); experiment: Inhibition of human PDGFRB (582 to 1009 residues) expressed in bacterial expression system assessed as enzyme activity at 1 uM by KINOMEScan assay relative to control; set-up: scale not given: the % may be the effect or the level left
Platelet-derived growth factor receptor beta (Homo sapiens), sequence (P09619 whole entry, the tested form may be a part): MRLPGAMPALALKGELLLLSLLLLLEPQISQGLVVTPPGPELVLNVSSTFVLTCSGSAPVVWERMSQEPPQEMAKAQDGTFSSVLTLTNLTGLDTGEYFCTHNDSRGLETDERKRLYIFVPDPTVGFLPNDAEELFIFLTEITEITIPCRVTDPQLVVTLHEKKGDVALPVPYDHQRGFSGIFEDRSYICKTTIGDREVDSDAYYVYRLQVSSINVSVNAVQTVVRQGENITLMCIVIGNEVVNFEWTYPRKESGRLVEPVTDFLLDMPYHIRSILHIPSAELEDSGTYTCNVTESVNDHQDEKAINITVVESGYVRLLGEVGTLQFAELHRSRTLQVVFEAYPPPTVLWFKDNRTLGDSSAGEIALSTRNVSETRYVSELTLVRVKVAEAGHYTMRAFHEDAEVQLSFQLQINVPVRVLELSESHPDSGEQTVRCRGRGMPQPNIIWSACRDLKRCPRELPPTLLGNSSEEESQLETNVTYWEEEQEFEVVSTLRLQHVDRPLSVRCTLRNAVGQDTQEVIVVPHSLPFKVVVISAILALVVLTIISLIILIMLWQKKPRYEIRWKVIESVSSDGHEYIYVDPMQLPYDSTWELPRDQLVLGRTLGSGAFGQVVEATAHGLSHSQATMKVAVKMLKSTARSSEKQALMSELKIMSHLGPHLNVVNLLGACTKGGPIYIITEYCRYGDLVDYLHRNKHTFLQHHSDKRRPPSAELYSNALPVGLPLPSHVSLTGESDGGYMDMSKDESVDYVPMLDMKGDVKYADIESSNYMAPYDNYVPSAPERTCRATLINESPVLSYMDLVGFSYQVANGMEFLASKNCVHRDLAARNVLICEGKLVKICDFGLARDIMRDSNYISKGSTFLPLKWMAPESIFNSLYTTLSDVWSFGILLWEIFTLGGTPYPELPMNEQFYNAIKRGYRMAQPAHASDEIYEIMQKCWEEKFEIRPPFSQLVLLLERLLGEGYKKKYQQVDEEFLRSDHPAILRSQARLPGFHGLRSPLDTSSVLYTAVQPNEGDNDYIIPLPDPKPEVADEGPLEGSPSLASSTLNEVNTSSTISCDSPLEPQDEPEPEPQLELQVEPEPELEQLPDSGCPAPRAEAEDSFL
In short: (§1)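 In vitro ATP-site competition binding assay across a panel of 456 kinases, with compound tested at 1 and 10 μM.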

[22] = target: TGF-beta receptor type-2 (Homo sapiens) (UniProt P37173); experiment: Inhibition of human TGFBR2 (218 to 567 residues) expressed in bacterial expression system assessed as enzyme activity at 10 uM by KINOMEScan assay relative to control; set-up: scale not given: the % may be the effect or the level left; in short: as §1
[23] = target: Mitogen-activated protein kinase kinase kinase 20 (Homo sapiens) (UniProt Q9NYL2); experiment: Inhibition of human ZAK (1 to 331 residues) expressed in bacterial expression system assessed as enzyme activity at 10 uM by KINOMEScan assay relative to control; set-up: scale not given: the % may be the effect or the level left; in short: as §1
[24] = target: Serine/threonine-protein kinase RIO3 (Homo sapiens) (UniProt O14730); experiment: Inhibition of full length human RIOK3 (1 to 519 residues) expressed in bacterial expression system assessed as enzyme activity at 1 uM by KINOMEScan assay relative to control; set-up: scale not given: the % may be the effect or the level left
In short: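 In vitro ATP-site competition binding assay (KinomeScan) across a panel of 456 kinases. Compound was tested at 1 and 10 μM. The read-out is the binding inhibition score relative to control.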

C=CC(=O)Nc1ccccc1Nc1nc(Nc2ccc(N3CCN(CCOCCOCCOCCNC(=O)CCCC[C@@H]4SC[C@@H]5NC(=O)N[C@@H]54)CC3)cc2)ncc1Cl
Activity [1]: Active | Activity [2]: Active | Activity [3]: Active | Activity [4]: Active | Activity [5]: Active | Activity [6]: Active | Activity [7]: Active | Activity [8]: Active | Activity [9]: Active | Activity [10]: Active | Activity [11]: Active | Activity [12]: Active | Activity (NCI-H23 [13]): Active | Activity (Tensin-3 (Homo sapiens)): Active | Activity [14]: Active | Activity [15]: Active | Activity [16]: Active | Activity [17]: Active | Activity [18]: Active | Activity (NCI-H23 [19]): Active | Activity [20]: Active

COc1cc(O)c2c(c1)/C=C/C[C@H](O)[C@H](O)C(=O)/C=C\C[C@H](C)OC2=O
Activity [21]: 1.5% | Activity [22]: 0.9% | Activity [23]: 2.2% | Activity [24]: 74%
